Data set [1] deals with Plasmodium falciparum. The data set can be described thus: Antimalarial activity against Plasmodium falciparum HB3. The class given is functional, organism-based.
Data set [2] concerns Plasmodium falciparum. As to the kind of experiment: Antimalarial activity against Plasmodium falciparum TM4. The class given is functional, organism-based.
Data set [3] deals with Plasmodium falciparum. As to the kind of experiment: Antimalarial activity against Plasmodium falciparum GC03. The class given is functional, organism-based.
Data set [4] relates to Plasmodium falciparum. The data set can be described thus: Antimalarial activity against Plasmodium falciparum V1/S. The class given is functional, organism-based. The conditions noted are these: V1S.
Data set [5] deals with Plasmodium falciparum. The data set can be described thus: Antimalarial activity against Plasmodium falciparum PH3. In kind it is functional, organism-based.
For data set [6], the system named is Plasmodium falciparum. As to the kind of experiment: Antimalarial activity against Plasmodium falciparum K1. In kind it is functional, organism-based.
For data set [7], the system named is Plasmodium falciparum. As to the kind of experiment: Antimalarial activity against Plasmodium falciparum DD2. In kind it is functional, organism-based.
Data set [8] relates to Plasmodium falciparum. As to the kind of experiment: Antimalarial activity against Plasmodium falciparum 3D7. In kind it is functional, organism-based.
A short description of data set [9]: Chemical stability assessed as endoperoxide recovery after 24 hrs by iron degradation study. The class given is physicochemical. The note with it: read-out: Stability. The method in brief:
(§1)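 Endoperoxide (1.0 equiv FeBr₂) was held in THF for 4, 8, 24 or 48 h. The residue was purified by flash column chromatography, and the percent recovery of starting endoperoxide was calculated.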

Data set [10] can be described thus: Chemical stability assessed as endoperoxide recovery after 48 hrs by iron degradation study. In kind it is physicochemical. The note with it: read-out: Stability. The method in brief: as §1
Data set [11] is described as follows: Chemical stability assessed as endoperoxide recovery after 4 hrs by iron degradation study. The note with it: read-out: Stability. The class given is physicochemical. In short, it runs like this: as §1
Data set [12] in a line: Chemical stability assessed as endoperoxide recovery after 8 hrs by iron degradation study. The class given is physicochemical. The conditions noted are these: read-out: Stability. The method in brief:
as §1

Data set [13] is described as follows: Cytotoxicity against rat L6 cells by resazurin reduction assay. The class given is cell-based. The conditions noted are these: read-out: TC50 (the source's name). The method in brief: (§2)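 Cytotoxicity was read by resazurin reduction. A single full dose-response curve was built from 10 independent drug concentrations to give TOX₅₀.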
Data set [14] concerns Salmonella typhimurium. The data set can be described thus: Genotoxicity against Salmonella Typhimurium NM2009 assessed as induction of umu operon expression. The class given is toxicity, organism-based. The note with it: salmonella enterica subsp. enterica serovar typhimurium.
The nature of data set [15]: Chemical stability in dichloromethane in presence of formic acid assessed as tetraoxane recovery after 7 days. The class given is physicochemical. The conditions noted are these: dichloromethane with formic acid; read-out: Stability.
Data set [16] in a line: Cytotoxicity against human MRC5 cells by resazurin reduction assay. The note with it: read-out: TC50 (the source's name). In kind it is cell-based. In short, it runs like this: as §2
A general note: Alamar Blue is a resazurin reagent that responds to reducing activity.

Data set [17] can be described thus: Cytotoxicity against rat H9c(2-1) cells by resazurin reduction assay. In kind it is cell-based. The note with it: read-out: TC50 (the source's name). In short, it runs like this:
as §2

Data set [18] can be described thus: Therapeutic index, ratio of TOX50 for rat L6 cells to IC50 Plasmodium falciparum 3D7. The class given is cell-based. In short, it runs like this: (§3)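 TOX₅₀ came from resazurin reduction, with single full dose-response curves over 10 independent concentrations. The index is TOX₅₀ divided by the IC₅₀ against the P. falciparum 3D7 isolate.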
Data set [19] is described as follows: Chemical stability in phosphate buffer assessed as tetraoxane recovery at pH 7.4 after 16 hrs. The class given is physicochemical. The note with it: read-out: Stability.
Data set [20] has as its system Salmonella typhimurium. The data set can be described thus: Genotoxicity against Salmonella Typhimurium TA 1535/pSK1002 assessed as induction of umu operon expression in presence of rat liver S9 fraction. The class given is toxicity, organism-based. The conditions noted are these: salmonella enterica subsp. enterica serovar typhimurium. In short, it runs like this:
(§4)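 SOS/umu assay with rat liver S9-mix for metabolic activation. Tester strains carry plasmid pSK1002 with a umuC-lacZ fusion, and induced β-galactosidase activity is the read-out. Positive controls checked strain response. The highest concentration tested was 50 µM.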

A short description of data set [21]: Therapeutic index, ratio of TOX50 for african green monkey (Cercopithecus aethiops) Vero cells to IC50 Plasmodium falciparum 3D7. The class given is cell-based. The method in brief: as §3
A short description of data set [22]: Therapeutic index, ratio of TOX50 for human […] cells to IC50 Plasmodium falciparum 3D7. The class given is cell-based. The method in brief: as §3
A short description of data set [23]: Chemical stability in dichloromethane assessed as tetraoxane recovery after 7 days. The class given is physicochemical. The conditions noted are these: read-out: Stability.
Data set [24] relates to Salmonella typhimurium. The data set can be described thus: Genotoxicity against Salmonella Typhimurium TA 1535/pSK1002 assessed as induction of umu operon expression. In kind it is toxicity, organism-based. The note with it: salmonella enterica subsp. enterica serovar typhimurium.
The nature of data set [25]: Therapeutic index, ratio of TOX50 for human MRC5 cells to IC50 Plasmodium falciparum 3D7. In kind it is cell-based. In short, it runs like this:
as §3

Data set [26] can be described thus: Cytotoxicity against human […] cells by resazurin reduction assay. In kind it is cell-based. The note with it: read-out: TC50 (the source's name). In short, it runs like this:
as §2

Data set [27] in a line: Cytotoxicity against african green monkey Vero cells by resazurin reduction assay. In kind it is cell-based. The conditions noted are these: chlorocebus sabaeus, read-out: TC50 (the source's name). The method in brief:
as §2

The subject of data set [28] is Salmonella typhimurium. The data set can be described thus: Genotoxicity against Salmonella Typhimurium NM2009 assessed as induction of umu operon expression in presence of rat liver S9 fraction. The class given is toxicity, organism-based. The note with it: salmonella enterica subsp. enterica serovar typhimurium. In short, it runs like this:
as §4

Data set [29] is described as follows: Chemical stability in water assessed as tetraoxane recovery after 7 days. In kind it is physicochemical. The conditions noted are these: read-out: Stability.
Data set [30] is described as follows: Therapeutic index, ratio of TOX50 for rat H9c(2-1) cells to IC50 Plasmodium falciparum 3D7. In short, it runs like this:
as §3

Data set [31] deals with Plasmodium falciparum. The data set can be described thus: Antimalarial activity against Plasmodium falciparum.
For data set [32], the system named is Plasmodium berghei. As to the kind of experiment: Antimalarial activity against Plasmodium berghei ANKA infected mice (Mus musculus) by peroral dose. In kind it is functional. The conditions noted are these: po.

For the compound `CCN(CC)Cc1cc(Nc2ccnc3cc(Cl)ccc23)ccc1O`, the IC50 amounted to 5.9 nM in data set [1]; 6.4 nM in [2]; 4.5 nM in data set [3]; 7.7 nM in data set [4]; 4.7 nM in [5]; 10.2 nM in data set [6]. Further, in data set [7], the IC50 came out at 6.1 nM.
In the case of `O=S(=O)(c1ccc(Cl)cc1)N1CCC2(CC1)OOC1(OO2)C2CC3CC(C2)CC1C3`, in data set [8], half-maximal inhibition (IC50) was put at 22.7 nM.
Same read-out and setting: next, `CS(=O)(=O)N1CCC2(CC1)OOC1(CCCCCCCCCCC1)OO2`: 27.8 nM.
Take `O=S(=O)(c1ccc(C(F)(F)F)cc1)N1CCC2(CC1)OOC1(OO2)C2CC3CC(C2)CC1C3`: inhibition in data set [8] was half-maximal at 20.7 nM (IC50).
Turning to `O=C(N1CCOCC1)N1CCC2(CC1)OOC1(OO2)C2CC3CC(C2)CC1C3`, in [8], the half-maximal inhibitory concentration (IC50) is 4.7 nM.
Same read-out and setting: next, `O=S(=O)(CC(F)(F)F)N1CCC2(CC1)OOC1(OO2)C2CC3CC(C2)CC1C3`: 14.3 nM; `O=C(CCc1ccc(S(=O)(=O)N2CCC3(CC2)OOC2(OO3)C3CC4CC(C3)CC2C4)cc1)NCCCCNc1ccc([N+](=O)[O-])c2nonc12`: 16 nM.
With `O=S(=O)(c1ccccc1)N1CCC2(CC1)COC1(OO2)C2CC3CC(C2)CC1C3` (centres undefined), in data set [9], the remaining at 24 h came out at 56.7%. Further, the remaining at 48 h in [10] was determined as 43.2%. Further, the remaining at 4 h in data set [11] is 96.8%. The remaining at 8 h in [12] is 84.9%.
`CC(C)S(=O)(=O)N1CCC2(CC1)OOC1(OO2)C2CC3CC(C2)CC1C3` gave an IC50 in [8] of 5.87 nM.
Regarding `CCS(=O)(=O)N1CCC2(CC1)OOC1(OO2)C2CC3CC(C2)CC1C3`, the CC50 was 31000 nM in data set [13]; greater than 50000 nM in [16]; greater than 50000 nM in data set [17]; greater than 50000 nM in data set [26]; greater than 50000 nM in data set [27]. Moreover, the Activity was 1.07 in data set [14], 0.98 in data set [20], 1.03 in data set [24] and 0.95 in data set [28]. For the same compound, the remaining at 168 h came out at 92.3% in data set [15], 96.2% in data set [23] and 97.8% in data set [29]. Moreover, the TI in data set [18] is 5640; in [21], greater than 9090; in [22], greater than 9090; in data set [25], greater than 9090; in data set [30], greater than 9090. The remaining at 16 h in data set [19] is 93.2%. Moreover, the IC50 came out at 3.8 nM in data set [1]; 2.4 nM in data set [2]; 3 nM in [3]; 2.7 nM in data set [4]; 1.9 nM in [5]; 3 nM in [6]. For the same compound, the values for the 50% inhibitory concentration (IC50) in data set [7] and in data set [8] were 3 nM and 5.55 nM, respectively.
For `CS(=O)(=O)N1CCC2(CC1)OOC1(OO2)C2CC3CC(C2)CC1C3`, it took 10.2 nM to reach half-maximal inhibition in data set [8] (IC50).
Same read-out and setting: next, `O=S(=O)(c1ccccc1)N1CCC2(CC1)OOC1(CCCCCCCCCCC1)OO2`: 131 nM; `CCS(=O)(=O)N1C2CCC1CC1(C2)OOC2(OO1)C1CC3CC(C1)CC2C3` (centres undefined): 60.6 nM; `O=S(=O)(c1ccccc1)N1CCC2(CC1)OCC1(OO2)C2CC3CC(C2)CC1C3` (centres undefined): greater than 1000 nM.
As to `O=S(=O)(C1CC1)N1CCC2(CC1)OOC1(OO2)C2CC3CC(C2)CC1C3`, the CC50 in data set [13], in data set [16], in data set [17], in data set [26] and in data set [27] was greater than 50000 nM throughout. The Activity in data set [14] was 1.09; in data set [20] it was 0.99; in data set [24], 1.05; in data set [28] it was 1.07. Also, the TI in [18], in data set [21], in data set [22], in data set [25] and in data set [30] was greater than 14300 in each case. The compound also showed an IC50 in data set [8] of 3.52 nM.
Consider `O=S(=O)(c1ccccc1)N1CCC2(CC1)OOC1(O2)C2CC3CC(C2)CC1C3` (centres undefined), for which the remaining at 24 h in [9] is 2.6%. The remaining at 48 h in data set [10] is 0%. Besides, the remaining at 4 h in data set [11] was 11%. Besides, the remaining at 8 h in data set [12] is 9%. In addition, it took 4.98 nM to reach half-maximal inhibition in data set [8] (IC50).
For `O=S(=O)(c1ccc(F)cc1)N1CCC2(CC1)OOC1(OO2)C2CC3CC(C2)CC1C3`, the IC50 in [8] came out at 16.7 nM.
With `O=S(=O)(c1ccccc1)N1CCC2(CC1)OOC1(OO2)C2CC3CC(C2)CC1C3`, the remaining at 24 h in [9] was 72%. Besides, in data set [10], the remaining at 48 h was found to be 69%. The remaining at 4 h in [11] stood at 88.7%. In addition, the remaining at 8 h in data set [12] stood at 80.5%. Also, the IC50 in data set [8] turned out to be 5.46 nM.
In the case of `O=C(CC1CCC2(CC1)OOC1(OO2)C2CC3CC(C2)CC1C3)N1CCOCC1` (centres undefined), the Activity in data set [14] is listed as 1.22; in data set [20], 0.98; in data set [24], 1.04; in data set [28] it was 1.02. In data set [31], this compound registered an IC50 of 5.2 nM.
Regarding `CC(C)S(=O)(=O)N1CCC2(CC1)OOC1(CCCCCCCCCCC1)OO2`, the IC50 in data set [8] was 86.4 nM.
`CCS(=O)(=O)N1CCC2(CC1)OOC1(CCCCCCCCCCC1)OO2` yielded an IC50 in data set [8] of 29.1 nM.
Take `C[C@H]1[C@H](OC(=O)CCC(=O)O)O[C@@H]2OC3(C)CC[C@H]4[C@H](C)CC[C@@H]1[C@@]24OO3` (single isomer, unassigned) [SODIUM ARESUNATE]: the half-inhibitory concentration (IC50) in data set [6] came to 0.7 nM; in [8], 0.6 nM.
`Nc1ccc2cc3ccccc3cc2c1` [2-AMINOANTHRACENE]: the Activity came to 1.08 in [14], 7.34 in [20], 1.1 in data set [24] and 6.09 in data set [28].
In the case of `C[C@@H]1CC[C@H]2[C@@H](C)C(=O)O[C@@H]3O[C@@]4(C)CC[C@@H]1[C@]32OO4` [ARTEMISININ], the ED50 in data set [32] stood at 8.42 mg/kg. Besides, half-maximal inhibition in data set [8] (IC50) required 9.2 nM.

As a reminder, the IC50 is the point on the concentration scale where inhibition reaches its midpoint. The term ED50 denotes the dose that gives a 50% effect, or the effect in half of the subjects.

Values taken from ChEMBL document CHEMBL1142435, “Two-step synthesis of achiral dispiro-1,2,4,5-tetraoxanes with outstanding antimalarial activity, low toxicity, and high-stability profiles” (J Med Chem, 2008).
